Measurements taken from PubChem BioAssay AID602222 (Southern Research Specialized Biocontainment Screening …, 2012).
pIC50: −log10 of the molar value. Active and inactive are the calls of the source.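 How the source made its calls: active means inhibition of 30% or more at any tested concentration; inactive means the rest.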

Biological target: M18 aspartyl aminopeptidase (Plasmodium falciparum 3D7)
Test: PfM18AAP aminopeptidase inhibitors, dose response, biochemical, QFRET, H-Glu-NHMec substrate, set 1 (AID 602222)
Details: recombinant PfM18AAP, H-Glu-NHMec fluorogenic substrate cleavage; for inhibition: at 100 µM (top of the series)
How it was run: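 System: recombinant PfM18AAP enzyme; amount: PFM18AAP enzyme at 5 µg/mL final; buffer or medium: Cobalt-containing Tris-HCl buffer, pH 7.5; reagent: H-Glu-NHMec substrate, 0.1 mM final; times: Compound-enzyme-substrate incubation 90 min at room temperature; detection: fluorescence of liberated NHMec leaving group; controls: full reaction and no-enzyme wells; replication: each concentration tested in triplicate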

SMILES | pIC50 | inhibition
Oc1ccc(-c2csc(NC3CCCC3)n2)cc1O | 4.88 | –
Oc1ccc(CCNc2ccnc3ccccc23)cc1O | 5.13 | –
CN1CCN(c2nc(-c3ccc(O)c(O)c3)cs2)CC1 | 5.03 | –
COc1ccc(CCNC(c2ccccc2)c2ccccc2)cc1OC | – | inactive
COc1ccc(CCCN2CCN(C)CC2)cc1OC | – | inactive
CN1CCN(CCc2ccc(O)c(O)c2)CC1 | 4.57 | –
Oc1ccc(CCNc2c3ccccc3nc3ccccc23)cc1O | 5.37 | –
CN1CCN(CCCc2ccc(O)c(O)c2)CC1 | 4.88 | –
Oc1ccc(-c2csc(Nc3ncccn3)n2)cc1O | 5.19 | –
CCc1ccc(NC(=O)Cc2nc(-c3ccc(O)c(O)c3)cs2)cc1 | 4.78 | –
